From publication PMC11634041 (Nature, 2024)

Columns and labels:
human HCN1 (full length) = target: T1, human HCN1 (full length) (Homo sapiens, UniProt O60741); assay: two-electrode voltage clamp, oocytes; format: cell-based; settings: 30 μM propofol, 20 min incubation; pH 7.4; allosteric inhibitor
T1 sequence (O60741 1-890): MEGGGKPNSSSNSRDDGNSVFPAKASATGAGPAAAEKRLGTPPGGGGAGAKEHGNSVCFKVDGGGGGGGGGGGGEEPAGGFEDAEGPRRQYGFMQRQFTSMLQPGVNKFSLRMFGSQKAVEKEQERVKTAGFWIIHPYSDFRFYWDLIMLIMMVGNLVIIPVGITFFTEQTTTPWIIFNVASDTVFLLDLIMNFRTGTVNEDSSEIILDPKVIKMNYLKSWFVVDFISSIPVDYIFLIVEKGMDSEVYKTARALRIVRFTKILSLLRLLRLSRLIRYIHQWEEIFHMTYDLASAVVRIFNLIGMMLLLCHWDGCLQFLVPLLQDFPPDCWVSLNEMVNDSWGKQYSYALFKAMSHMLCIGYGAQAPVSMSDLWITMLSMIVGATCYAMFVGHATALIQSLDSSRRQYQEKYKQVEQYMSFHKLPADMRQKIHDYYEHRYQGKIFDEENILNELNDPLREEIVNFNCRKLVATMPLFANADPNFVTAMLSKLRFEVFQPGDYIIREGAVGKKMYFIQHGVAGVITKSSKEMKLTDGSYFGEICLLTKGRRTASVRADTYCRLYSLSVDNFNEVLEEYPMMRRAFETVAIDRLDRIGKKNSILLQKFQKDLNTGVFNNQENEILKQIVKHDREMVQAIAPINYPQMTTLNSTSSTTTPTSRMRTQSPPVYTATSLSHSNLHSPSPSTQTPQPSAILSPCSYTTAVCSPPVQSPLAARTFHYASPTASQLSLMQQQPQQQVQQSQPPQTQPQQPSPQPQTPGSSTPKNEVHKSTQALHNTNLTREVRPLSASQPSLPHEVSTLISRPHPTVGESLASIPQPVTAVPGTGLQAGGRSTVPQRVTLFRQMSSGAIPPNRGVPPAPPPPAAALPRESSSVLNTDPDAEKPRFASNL
How it was run: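 Full-length human HCN1 RNA (wild type or mutant), made by in vitro transcription, injected into defolliculated Xenopus laevis oocytes. Oocytes stored at 16°C in 1:2 diluted L-15 medium with 2.5% penicillin-streptomycin and 5 mM HEPES pH 7.5. Two-electrode clamp used 3 M KCl-filled electrodes (0.1–0.5 MΩ current, 1–5 MΩ voltage).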

[1] = target: spHCN (R332C background, Alexa-488 labelled, called WT) (Strongylocentrotus purpuratus, UniProt O76977, R332C/M375L); assay: two-electrode voltage clamp, oocytes; format: cell-based; settings: 100 μM ZD7288; pore blocker control; Alexa-488-labelled channel
cryo-EM structure = target: the molecule itself; assay: cryo-EM structure

CC(C)c1cccc(C(C)C)c1O [propofol, 2,6-di-iso-propylphenol]
ΔV1/2 (mV) / I / Iapo (%) (human HCN1 (full length)): −30.9 ± 6.4 mV

CCN(c1ccccc1)c1cc(NC)[n+](C)c(C)n1 [ZD7288]
two-electrode voltage clamp, oocytes [1]: currents from spHCN M375L channels are blocked by the HCN-channel blocker ZD7288

B1: human HCN1EM M305L in lipid nanodiscs (natural protein, UniProt O60741 1-890, looked up)
chain: MEGGGKPNSSSNSRDDGNSVFPAKASATGAGPAAAEKRLGTPPGGGGAGAKEHGNSVCFKVDGGGGGGGGGGGGEEPAGGFEDAEGPRRQYGFMQRQFTSMLQPGVNKFSLRMFGSQKAVEKEQERVKTAGFWIIHPYSDFRFYWDLIMLIMMVGNLVIIPVGITFFTEQTTTPWIIFNVASDTVFLLDLIMNFRTGTVNEDSSEIILDPKVIKMNYLKSWFVVDFISSIPVDYIFLIVEKGMDSEVYKTARALRIVRFTKILSLLRLLRLSRLIRYIHQWEEIFHMTYDLASAVVRIFNLIGMLLLLCHWDGCLQFLVPLLQDFPPDCWVSLNEMVNDSWGKQYSYALFKAMSHMLCIGYGAQAPVSMSDLWITMLSMIVGATCYAMFVGHATALIQSLDSSRRQYQEKYKQVEQYMSFHKLPADMRQKIHDYYEHRYQGKIFDEENILNELNDPLREEIVNFNCRKLVATMPLFANADPNFVTAMLSKLRFEVFQPGDYIIREGAVGKKMYFIQHGVAGVITKSSKEMKLTDGSYFGEICLLTKGRRTASVRADTYCRLYSLSVDNFNEVLEEYPMMRRAFETVAIDRLDRIGKKNSILLQKFQKDLNTGVFNNQENEILKQIVKHDREMVQAALPRESSSVLNTDPDAEKPRFASNL
binding result (cryo-EM structure): binds
